# Many of the other results were omitted from the sample, so hits are more common in it than they were.
# Lipid droplet = modulators of hepatic lipid droplet formation; AID 1656; inhibition, % at 6.5 µM; actives 0.4% (n = 240,000); AML12 mouse hepatocytes, oleate lipid droplets, BODIPY imaging;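 active = lipid droplet intensity inhibited by at least 50%, with more than 500 cells counted; inconclusive = wells with under 300 cells, treated as cytotoxic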
#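 Material – mouse AML12 hepatocyte cell line, fixed after treatment · Compound dosing – one dose, 6.5 µM compound · Times – compound with oleate, overnight · Measured by – Image-based BODIPY and DAPI two-channel analysis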
# MPTP inh = permeability transition pore inhibition. isolated mouse mitochondria, Ca2+ swelling absorbance, 30 min. inhibition, % at 10 µM. actives 1.4% (n = 360,000). AID 602449;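 active = inhibition of 50% or more, scaled per plate between neutral and stimulator controls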
# Lmaj promast = Leishmania major promastigote growth inhibition | inhibition, % at 10 µM | actives 9% (n = 200,000) | Leishmania major promastigotes, resazurin fluorescence viability; in the data active = inhibition above about 50%;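 also: promastigotes grown with compound for 44 hours at 28 °C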
# Redox H2O2 prof = compounds producing H2O2 with reducing agent – biochemical, NIH compound library profiling, artefact control for MLSCN library redox annotation, primary screen; actives 0.03% (n = 200,000); DTT-dependent redox cycling H2O2, phenol red/HRP absorbance; 100% = 100 µM peroxide control, 0% = buffer; activation, % at 10 µM;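 active = activation of at least 50% relative to the plate's high and low controls in the primary single-dose screen; inactive = activation below 50%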;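 also: compound incubated with DTT at 0.8 mM final as the reducing agent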
# T cruzi inh = blocks replication of Trypanosoma cruzi; T. cruzi beta-gal in NIH3T3, luminescence, 90 h; inhibition, % (no concentration beside the values); actives 1.4% (n = 300,000); AID 1885;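 active = mean inhibition across valid replicates above about 55%, limit read from the data; inconclusive = mean below that limit but half or more replicates reach it; inactive = mean below it, under half of replicates reach it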;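 also: signal also drops with host cell toxicity which is not excluded here; higher percent means less beta-gal luminescence so fewer parasites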
#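 System: NIH/3T3 fibroblasts plus reporter T. cruzi. Medium: DMEM plus 2% FBS. Probe or stimulus: 5000 reporter trypomastigotes per well. Compound: single 50 nL compound addition per well in DMSO. Incubation: co-culture of at least 90 h after 3 h attachment. Detection: GalScreen β-gal luminescence, detergent lysis, 60 min. Evaluation: parasite load inhibition, %.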
# Rh123 counter = mitochondrial membrane potential, counter-screen; actives 78% (n = 5,000); shares compounds with MPTP inh; isolated mitochondria, Rhodamine 123 fluorescence; inhibition, % at 10 µM; in the data active = inhibition above about 22%
# MPTP abs DR = dose response confirmation of mitochondrial permeability transition pore inhibitors. shares compounds with MPTP inh. isolated mitochondria swelling, absorbance. IC50, µM. actives 58% (n = 780); in the data active = IC50 below about 20 µM
# MPTP counter DR = active in counter-screen for permeability transition pore inhibitors | actives 49% (n = 780) | isolated mitochondria counterscreen, fluorescence read-out | IC50, µM | shares compounds with MPTP inh; in the data active = IC50 below about 80 µM
# Numbers stand for hits; n = inactive; u = inconclusive; x = no result given; ! = not confirmed by another sample.
SMILES,Lipid droplet,MPTP inh,Lmaj promast,Redox H2O2 prof,T cruzi inh,Rh123 counter,others
CC(C)N(Cc1ccccc1)C(=O)CN1C(=O)NC(Cc2ccccc2)(c2ccccc2)C1=O (stereo not drawn),n,n,x,x,n,x,
COc1cc(CNCc2ccncc2)cc(Br)c1OCc1ccccc1F,x,94.1,97.8,n,55.1,65.5,
Cc1ccc(/C=C2/C(=O)ON=C2c2ccccc2)o1,n,n,x,x,n,x,
CCOc1ccc2[nH]c3c(NCCC(C)C)ncnc3c2c1,n,78.0,x,x,u,67.1,
O=C(Cc1ccc(NC(=O)C2CCCN(C(=O)C3CC3)C2)cc1)Nc1ccc(C(=O)N2CCOCC2)cc1 (stereo not drawn),x,n,x,x,x,x,
c1ccc(CC2CCN(C3=Nc4cccc5cccc3c45)CC2)cc1,n,51.1,100.1,n,65.8,28.6,
COc1ccc([N+](=O)[O-])cc1NC(=O)Nc1cccc(Cl)c1,n,107.1,n,n,n,67.1,
C[C@H](O)[C@@H]1CN2CCc3c([nH]c4ccccc34)[C@@H]2C[C@@H]1N(C)C(=O)Nc1ccc(Br)cc1,x,83,x,x,x,104,
Cc1cccc(-c2nsc(SCC(=O)Nc3ccc4c(c3)OCO4)n2)c1,n,54,n,n,n,65,
CC(C)C(=O)Nc1nnc(CCc2ccccc2)s1,n,n,x,x,n,x,
FC(F)Sc1ccc(NC(=S)NCc2ccccc2)cc1,n,85,n,n,n,92,
CCOC(=O)c1sc(NC(=O)CSc2nc3c(cc2C#N)CCCCC3)c(C#N)c1C,x,91,n,n,n,n,MPTP abs DR=n;MPTP counter DR=9.8
CC(=O)c1ccc(NC(=O)Nc2ccc(Cl)cc2)cc1,n,85,n,n,n,86,
O=C1/C(=C\c2ccc(O)c(O)c2)SC(=S)N1Cc1ccccc1,n,n,x,x,n,x,
CCOP(=O)(OCC)C(NC(=O)Nc1ccc(C)c(Cl)c1)c1ccccc1 (stereo not drawn),n,84,n,n,n,84,
Cc1ccc(C(=O)N/C(=C\c2cccs2)C(=O)N2CCOCC2)cc1C,n,n,x,x,n,x,
O=C(O)c1ccc2c(c1)C(=O)N(CCc1c[nH]c3ccccc13)C2=O,n,n,x,x,n,x,
COc1ccccc1NS(=O)(=O)c1ccc(Cl)c(NC(=O)c2sc3cc(Cl)ccc3c2Cl)c1,n,n,n,n,n,x,
Cc1ccc(SCCC(=O)N/N=C/c2ccccc2O)cc1,n,52.2,n,n,n,44.6,
Cc1cc(OCC(=O)Nc2ccncc2)ccc1Cl,n,98.2,x,x,n,88.2,
CCC(C)(C)n1nnnc1C(c1ccc(O)c(OC)c1)N1CCN(c2nc3ccccc3s2)CC1 (stereo not drawn),x,n,n,n,x,x,
CCCCN1C(=N)N([C@@H](CCC)CN2CCC[C@H]2CN2C(N)=NC[C@@H]2Cc2ccccc2)C[C@H]1[C@H](C)CC,x,81,x,x,x,n,
O=[N+]([O-])c1ccc(S(=O)(=O)NCCc2ccncc2)cc1,n,n,n,n,n,x,
COc1ccc(Cl)cc1N1C(=NC(=O)C2CCCCC2)SC2CS(=O)(=O)CC21 (stereo not drawn),n,n,x,x,n,x,
COc1ccc(C(=O)NCc2ccc(F)cc2)cc1S(=O)(=O)N1CCCC1,x,n,x,x,x,x,
SMILES,Lipid droplet,MPTP inh,Lmaj promast,Redox H2O2 prof,T cruzi inh,Rh123 counter,others
CCOC(=O)c1c(C)[nH]c(C(=O)N/N=C/c2cc([N+](=O)[O-])ccc2O)c1C,n,56.4,x,x,n,n,
Cc1cc(NC(=O)CCN2CCN(CCO)CC2)ccc1Br,n,n,x,x,n,x,
CCn1c2nc(SCCN3CCOCC3)nnc2c2cc(C)cc(C)c21,n,n,x,x,n,x,
Cc1ccc(/C=C2\SC(=S)N(CCC(=O)NNC(=O)c3cccnc3)C2=O)cc1,n,65,n,n,n,59,
COc1ccc(S(=O)(=O)N(C)C)cc1NC(=O)c1ccc(OCC(=O)N2CCOCC2)c(OC)c1,x,n,x,x,n,x,
CN1CCN(c2ccc(S(=O)(=O)N3CCCCC3)cc2NC(=O)c2ccc3ccccc3c2)CC1,n,67,n,n,n,n,MPTP abs DR=14;MPTP counter DR=n
NCCCCCCNS(=O)(=O)c1cccc2c(Cl)cccc12,x,108.1,x,x,n,n,MPTP abs DR=7.44;MPTP counter DR=46.5
CCCn1nc([N+](=O)[O-])c(C(C#N)c2nc3ccccc3s2)c(Cl)c1=O (stereo not drawn),n,112,n,n,n,46,
C=CCc1cccc(/C=N/NC(=O)CCCNc2ccc(C)cc2)c1O,n,54.2,n,n,n,29.6,
N#CC1=C(N)N2C(=C(C#N)C13CCCCC3)SC1CCCCC12O (stereo not drawn),n,66,n,n,n,72,
c1ccc2c(N3CCCC3)nc(-c3ccncc3)nc2c1,x,n,n,n,n,x,
CC(C)CC(Nc1ncnc2scc(-c3ccccc3)c12)C(=O)O (stereo not drawn),n,n,x,x,n,x,
O=C(NCC1CCCCC1)c1cc2ccccc2cc1O,n,59.4,x,x,n,80.8,
CC(C)Oc1ccc(S(=O)(=O)N2CCOCC2)cc1NC(=O)c1ccc(Cl)c(S(=O)(=O)N2CCOCC2)c1,x,n,x,x,x,x,
CCN1CCN(c2ncc(C(=O)Nc3cc(Cl)ccc3OC)c3ccccc23)CC1,n,77.7,n,n,n,n,MPTP abs DR=n;MPTP counter DR=n
CC(=O)Nc1ccc(S(=O)(=O)NCCC(=O)OCC(=O)c2ccc(Br)cc2)cc1,x,59,x,x,n,87,
CC(=O)N1N=C(c2ccc(C(C)(C)C)cc2)OC1(C)C,n,68.8,n,n,n,n,MPTP abs DR=15.7;MPTP counter DR=17.8
Fc1ccc2[nH]c3c(NCc4ccccc4)ncnc3c2c1,n,84,x,x,n,75,
COc1cc(OC)c(S(=O)(=O)Nc2ccc(C(=O)O)cc2)cc1S(=O)(=O)Nc1ccc(C(=O)O)cc1,n,n,x,x,n,x,
O=C(/C=C/c1ccc(Cl)cc1Cl)NCCSc1ccccc1,n,96,n,n,n,92,
CCOc1cc(CNCCO)cc(Br)c1OCc1ccc(Cl)cc1,x,90.1,100.6,n,n,n,MPTP abs DR=3.79;MPTP counter DR=61.2
CSc1ccc(C(=O)C2CCCN(S(=O)(=O)c3c(C)noc3C)C2)cc1 (stereo not drawn),n,n,n,n,n,x,
N#CC(c1ccccc1)c1ccc2c(C(F)(F)F)cc(C(F)(F)F)nc2n1 (stereo not drawn),n,92.7,n,n,n,70.5,
O=C(CN(c1cccc(C(F)(F)F)c1)S(=O)(=O)c1ccc(Cl)c([N+](=O)[O-])c1)NCc1ccc(F)cc1,n,74.3,n,n,n,66.6,
c1ccc(-c2csc3ncnc(NCC4COc5ccccc5O4)c23)cc1 (stereo not drawn),n,97,n,n,n,85,
SMILES,Lipid droplet,MPTP inh,Lmaj promast,Redox H2O2 prof,T cruzi inh,Rh123 counter,others
Cc1ccccc1OCC(=O)NCC(=O)OCc1ccc(Br)cc1,n,n,x,x,n,x,
CCn1c(C)nc2cc(C(=O)N3N=C(CCOC)CC3(O)C(F)(F)F)ccc21 (stereo not drawn),n,n,x,x,n,x,
C=CCc1cccc(/C=N/NC(=O)C(C)Nc2cccc(C)c2)c1O (stereo not drawn),n,73.0,n,n,81.5,61.2,
CCCCc1ccc(S(=O)(=O)NNC(=S)NCc2ccco2)cc1,n,83.4,n,n,n,64.8,
CN(C)CCN(C(=O)/C=C/c1cccs1)c1nc2ccc(F)cc2s1,n,72,n,n,n,n,MPTP abs DR=13;MPTP counter DR=n
O=C(CCN1C(=O)c2ccccc2C1=O)C1=NN[C@@H]2C(=O)N(c3ccc4c(c3)OCO4)C(=O)[C@H]12,n,n,x,x,n,x,
O=C(Oc1ccc([N+](=O)[O-])cc1)c1cncc(Br)c1,n,n,n,n,n,x,

# Screens from PubChem.
